The sample as a whole holds a higher share of hits than the screen did.
H69AR growth 86K: growth inhibitors of human H69AR lung tumor cells. H69AR lung tumor viability, ATP luminescence, 72 h; hits give low values. viability, % at 10 µM. 85,000 compounds, 6% hits;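 active = viability at or below 40%; inactive = viability above 40%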;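 note: multidrug resistant small cell line overexpressing MRP-1 efflux transporter; 100% = mean luminescence of untreated control wells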
Lung fibro prol: blocks proliferation of human lung fibroblasts; 85,000 compounds, 1.1% hits; LL 47 human lung fibroblast viability, ATP luminescence; hits give low values; viability, % at 10 µM;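 active = viability at or below 50% in the single dose screen; inactive = viability above 50%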;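 note: compound exposure lasted 72 h before the ATP readout; 100% = median luminescence of untreated cell-only wells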
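Material: Human LL 47 lung fibroblast cells | Input: 1,150 cells/well | Buffer or medium: IMEM plus 15% FBS | Compound dosing: 0.1% DMSO in all compound wells | Times: Overnight cell rest, 72 h compound treatment at 37 °C | Signal: CellTiter-Glo luminescence measuring cellular ATP | Measure: % viability versus median cells-only luminescence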
HUVEC inhibit: human endothelial cell proliferation inhibition; HUVEC proliferation, CellTiter-Glo luminescence, 72 h; hits give low values; viability, % at 10 µM (by protocol); 86,000 compounds, 1.1% hits;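 active = viability at or below 30%; inactive = viability above 30%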;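 note: 100% = median luminescence of DMSO-only cell control wells on each plate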
HCT116 bCat-KO: beta-catenin-lacking colon tumor cell growth suppression | HCT116 beta-catenin knockout viability, CellTiter-Glo, 60 h; hits give low values | viability, % at 10 µM | 140,000 compounds, 1.5% hits | AID 818;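 active = viability at or under a set limit, the compound median less 4 SD, cut at about 6% in these data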;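 note: 0% = Hyamine 1622 control at 20 µM and 100% = untreated cell control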
HCT116 PTEN-null: growth suppressors of cells with PTEN tumor suppressor deletion. HCT116 PTEN-null viability, CellTiter-Glo, 60 h; hits give low values. viability, % at 10 µM. 140,000 compounds, 1.2% hits;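 active = viability at or below a set limit, 4 SD under the median of all tested compounds, cut at about 3.7% in these data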;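 note: PTEN knockout HCT116 line with beta catenin targeted HCT116 as companion control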
Active calls of the source: *; x = not tested or not shown.

SMILES	H69AR growth 86K	Lung fibro prol	HUVEC inhibit	HCT116 bCat-KO	HCT116 PTEN-null
N#Cc1cccc(Cn2nnc(-c3ccccc3)n2)c1	94	103	94	91	75
Cn1c(=O)[nH]c(=O)c2c1nc(Br)n2Cc1ccccc1Cl	27*	97	101	89	78
COc1ccc(C(=O)Nc2ccccc2C(=O)NC(C(=O)NCc2ccco2)C(C)C)cc1 (centres undefined)	1.2*	39*	44	1.2*	2.0*
O=c1[nH]c2ccc(Br)cc2c(-c2ccccc2)c1N1CCOCC1	68	82	90	81	81
Cc1nccc2[nH]c(=O)c(C(=O)NC3CCCCC3C)cc12 (centres undefined)	37*	93	75	71	81
c1cncc(-c2nc(NCC3COc4ccccc4O3)c3ccccc3n2)c1 (centres undefined)	16*	87	57	39	26
CN1C2C=C3C(C#N)=C(N)C(C#N)(C#N)[C@@H](c4cccc(F)c4)[C@@H]3C1CC2 (some centres undefined)	81	98	100	94	97
O=C(CC1Nc2ccccc2NC1=O)Nc1cc(Cl)cc(Cl)c1 (centres undefined)	44	101	75	1.9*	3.6*
FC(F)(F)c1ccc(N2CCOCC2)c(Nc2nc3ccccc3n3cnnc23)c1	x	x	x	0.8*	0.4*
Cc1ccc(Nc2cc(C)nn2-c2nc(C)cc(=O)[nH]2)cc1	1.4*	4.5*	30*	2.0*	1.5*
Cc1ccc(C)c(S(=O)(=O)Nc2ccc3scnc3c2)c1	17*	x	63	30	31
COc1ccc(C)cc1S(=O)(=O)N(CC(=O)Nc1cc([N+](=O)[O-])ccc1C)c1ccc(C)c(C)c1	x	x	x	77	74
COc1ccccc1N1CCN(C(=O)c2ccc(CN3CCc4ccccc4C3)cc2)CC1	x	x	x	85	85
O=C(N/N=C/c1cccs1)C1COc2ccccc2O1 (centres undefined)	24*	95	69	81	79
COc1ccc(C(=O)Nc2ccc(S(=O)(=O)Nc3nccc(C)n3)cc2)cc1OC	65	111	104	98	98
CCSc1nc(N)c(C#N)c(-c2ccco2)c1C#N	32*	84	80	87	86
COC(=O)c1ccc(NC2(C#N)C(=O)Nc3ccccc32)cc1 (centres undefined)	23*	95	86	87	88
Cc1ccc2oc(=O)c3cnn(CC(=O)N(CCN(C)C)Cc4ccco4)c3c2c1	81	100	86	96	114
CCCSc1ccc2nc(NC(=O)OC)[nH]c2c1	20*	53	45	9	12
Cc1ccccc1-c1nc(CN2CCC(C(=O)NC3CCN(Cc4ccccc4)CC3)CC2)c(C)o1	22*	57	9.9*	x	x
Cc1cc(NC(=O)Nc2cccc(C(F)(F)F)c2)no1	98	99	87	80	85
CCCc1ccc(OCc2nc(-c3ccc(NC(=O)c4ccco4)cc3)no2)cc1	9.2*	51	51	11	10
CCOc1cc(/C=C2/C(=O)ON=C2C)ccc1OCc1ccccc1F	23*	43*	33	80	80
Cc1ccc2nc3c(cc(C(=O)NCc4ccccc4)c(=N)n3CCCn3ccnc3)c(=O)n2c1	66	87	49	x	x
COc1ccccc1CNC(=O)CSc1ccc(Br)cc1	x	x	x	98	94
SMILES	H69AR growth 86K	Lung fibro prol	HUVEC inhibit	HCT116 bCat-KO	HCT116 PTEN-null
COc1cc(OC)cc(C(=O)Nc2nc3ccccc3[nH]2)c1	30*	74	77	48	52
CCOc1cc(C(=O)Nc2cnccn2)cc(OCC)c1OCC	24*	96	75	32	29
COc1ccc(-c2nc(N)ncc2-c2csc(C)n2)c(O)c1	94	95	106	88	85
O=C(CC1SCCNC1=O)Nc1cc(Cl)cc(Cl)c1 (centres undefined)	88	47*	88	95	97
CCOC(=O)Cn1c2ccc(OC)cc2c2nc3ccccc3nc21	24*	80	75	47	60
O=C(CC(Sc1ccccc1)c1cccs1)c1ccco1 (centres undefined)	1.9*	x	88	52	62
CCCCn1c(SCC(=O)c2ccc(OC)cc2OC)nc2cc(S(N)(=O)=O)ccc21	73	102	113	87	94
CCOC(=O)COC(=O)c1ccc(Oc2cc(C)nc(SC)n2)cc1	95	100	97	85	102
Cc1nn(-c2ccccc2)c2[nH]c(=O)c(CNCc3ccc4c(c3)OCO4)cc12	92	88	91	82	89
COC(=O)c1sc(NC(C)=O)c(C(=O)OC)c1C	92	95	88	93	88
O=c1ccc2cc(O)c(O)cc2o1	37*	85	70	80	77
Cc1cccc(C(=O)O/N=C(\N)Cc2ccc([N+](=O)[O-])cc2)c1	3.6*	91	59	71	77
CCOC(=O)NC(=O)CSc1nnc(C)s1	92	105	106	96	101
CCc1ccc(N2CC(C(=O)Nc3cc(C)ccc3F)CC2=O)cc1 (centres undefined)	91	96	90	113	86
Cc1c(C(=O)NC2CCCc3ccccc32)oc2ccc(S(=O)(=O)N3CCOCC3)cc12 (centres undefined)	38*	80	68	75	72
CCOC(=O)c1[nH]c2ccc(OC)cc2c1NC(=O)c1ccc2c(c1)OCO2	69	97	90	87	79
CCC(=O)OCCNc1cc(SCCC(=O)OC)c2nonc2c1[N+](=O)[O-]	x	x	x	67	67
O=C(NCc1ccccc1)c1cccc(S(=O)(=O)N2CCOCC2)c1	x	x	x	91	93
CCOC(=O)C1=C(C)OC(N)=C(C#N)C1c1cc2c(cc1Br)OCO2 (centres undefined)	30*	92	89	85	87
C(=N\Nc1ncnc2sc3c(c12)CCC3)/c1cccs1	x	x	x	2.1*	2.5*
O=C(CC(SCCO)c1ccc2c(c1)OCO2)c1cccs1 (centres undefined)	4.3*	x	95	7	10
CC(Sc1nc(-c2ccc(F)cc2)cs1)C(=O)N1c2ccccc2CC1C (centres undefined)	x	x	x	72	58
COc1cccc(-c2nc3ccccc3c(=O)n2NC(=O)c2cccnc2Cl)c1	x	x	x	90	98
Cn1cnc([N+](=O)[O-])c1S(=O)(=O)c1ccc(Cl)cc1	x	x	x	1.6*	1.7*
COc1ccc2cc(-c3csc(-c4cccnc4)n3)ccc2c1	x	x	x	82	69
SMILES	H69AR growth 86K	Lung fibro prol	HUVEC inhibit	HCT116 bCat-KO	HCT116 PTEN-null
CCC(CC)C(=O)NCCc1ccc(OC)cc1	100	103	97	93	91
CCC(=O)Nc1c(C#N)c2nc3ccccc3nc2n1C1CCCCC1	85	94	98	60	65
Cn1c(=O)c2c(ncn2CC(COCc2ccc(Cl)cc2)OCc2ccc(Cl)cc2)n(C)c1=O (centres undefined)	35*	97	81	59	50
CCOC(=O)c1ccc(Cn2c(-c3ccccc3)nnc2-c2ccccc2)o1	33*	91	97	77	79
Cn1c(=O)c2c(nc(N3CCOCC3)n2CCSc2ncccn2)n(C)c1=O	92	105	99	97	99
CCOC(=O)c1ccc(N=c2sc(C(=O)OC)cc(=O)n2Cc2ccc3c(c2)OCO3)cc1	33*	96	82	6	14

Screening results (PubChem)
